Measured values taken from ChEMBL document CHEMBL1800039, “Structure-based design of short peptide ligands binding onto the E. coli processivity ring” (J Med Chem, 2011).
Where a SMILES comes first, the peptide text is derived from it. [ ]: non-standard residue; d: D form. Phe(3,4-Cl2) = N[C@@H](Cc1ccc(Cl)c(Cl)c1)C(=O)O; Phe(4-Br) = N[C@@H](Cc1ccc(Br)cc1)C(=O)O; Phe(4-Cl) = N[C@@H](Cc1ccc(Cl)cc1)C(=O)O; Phe(4-Me) = Cc1ccc(C[C@H](N)C(=O)O)cc1; hCha = N[C@@H](CCC1CCCCC1)C(=O)O; tBuAla = CC(C)(C)C[C@H](N)C(=O)O; Cha = N[C@@H](CC1CCCCC1)C(=O)O

Tests used:
[1] = Binding affinity to Escherichia coli DNA polymerase 3 subunit beta expressed in Escherichia coli BL21 by SPR analysis
Outline: (§1)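 N-His-tagged E. coli β clamp (dnaN in pET15b, BL21, IPTG-induced at 28 C; Ni-NTA then MonoQ) was analysed by SPR on a chip carrying immobilized P1 peptide. For direct binding, β at 0.125–2 μM was injected at 50 μL/min, and background-subtracted data were fit to a 1:1 Langmuir model. For competition, β (0.25 μM) was premixed with peptide (1.5 nM–100 μM) and injected. IC50 came from % binding inhibition; Ki = (1 + KA[β])/IC50 and ΔG = RT ln Ki.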

[2] = Inhibition of Escherichia coli DNA polymerase 3 subunit beta-dependent elongation activity expressed in Escherichia coli BL21 after 2 hrs by competitive biochemical assay
Outline: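 Assay run in 40 mM HEPES pH 7.5 with 80 mM K-glutamate, BSA, 16% glycerol, NP40 and 8 mM DTT. Primed 30/90-mer duplex (1 nM) was loaded at 37 C with SSB (90 nM), ATP (200 μM) and MgCl2 (7.5 mM), then γ complex (1 nM) and β dimer (5 nM). Mixtures took peptide or DMSO for 5 min at RT plus 2 h at 4 C.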

[3] = Binding affinity to Escherichia coli DNA polymerase 3 subunit beta expressed in Escherichia coli BL21 by ITC assay
Outline: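 ITC at 25 C: peptide (400 μM) was injected in 2 μL steps into His-tagged β clamp (20 or 30 μM) in 10 mM Hepes pH 7.4, 0.15 M NaCl, 3 mM EDTA, 0.005% P20. Heats were corrected using peptide-into-buffer controls.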

Escherichia coli [4] = experiment: Ratio of ull length DNA polymerase 4 Kd to compound Kd for Escherichia coli DNA polymerase 3 subunit beta by ITC assay
Escherichia coli [5] = experiment: Ratio of ull length DNA polymerase 4 IC50 to compound IC50 for Escherichia coli DNA polymerase 3 subunit beta by SPR analysis
[6] = Binding affinity to Escherichia coli DNA polymerase 3 subunit beta expressed in Escherichia coli BL21 assessed as dissociation constant by SPR analysis; outline: as §1
[7] = Inhibition of Escherichia coli DNA polymerase 3

IC50 [1] [nM]	IC50 [2] [nM]	Ratio (Escherichia coli [4])	Ratio IC50 (Escherichia coli [5])	Compound	Ka (inhibitor association constant, 1/M; higher = tighter) [1] [×10⁶ /M]	Kd [3] [nM]	Kd [6] [nM]	Ki [7] [nM]
1120	4500	–	–	CC(=O)N[C@@H](CCC(N)=O)C(=O)N[C@@H](CC(C)C)C(=O)N[C@@H](CC(=O)O)C(=O)N[C@@H](CC(C)C)C(=O)N[C@@H](Cc1ccccc1)C(=O)O	1.2	613	–	–
8620	7000	–	–	H-RQLVLF-OH	0.15	2320	–	–
96	250	–	–	CC(=O)N[C@@H](CCC(N)=O)C(=O)N[C@@H](CC1CCCCC1)C(=O)N[C@@H](CC(=O)O)C(=O)N[C@@H](CC(C)C)C(=O)N[C@@H](Cc1ccc(Br)cc1)C(=O)O (Ac-Q[Cha]DL[Phe(4-Br)]-OH)	13.49	136	–	–
82800	–	–	–	CC(=O)N[C@@H](CCC(N)=O)C(=O)N[C@@H](CCC1CCCCC1)C(=O)N[C@@H](CC(=O)O)C(=O)N[C@@H](CC(C)C)C(=O)N[C@@H](Cc1ccccc1)C(=O)O (Ac-Q[hCha]DLF-OH)	0.0164	–	–	–
990	–	–	–	CC(=O)N[C@@H](CCC(N)=O)C(=O)N[C@@H](CC(C)(C)C)C(=O)N[C@@H](CC(=O)O)C(=O)N[C@@H](CC(C)C)C(=O)N[C@@H](Cc1ccccc1)C(=O)O (Ac-Q[tBuAla]DLF-OH)	1.36	–	–	–
–	125	4	4	CC(=O)N[C@@H](CCC(N)=O)C(=O)N[C@@H](CC1CCCCC1)C(=O)N[C@@H](CC(=O)O)C(=O)N[C@@H](CC(C)C)C(=O)N[C@@H](Cc1ccc(Cl)c(Cl)c1)C(=O)O (Ac-Q[Cha]DL[Phe(3,4-Cl2)]-OH)	–	55	–	–
740	–	–	–	CC(=O)N[C@@H](CCC(N)=O)C(=O)N[C@@H](CCC(C)C)C(=O)N[C@@H](CC(=O)O)C(=O)N[C@@H](CC(C)C)C(=O)N[C@@H](Cc1ccccc1)C(=O)O	1.84	–	–	–
21500	–	–	–	H-RQLVLL-OH	0.0063	–	–	–
170	2800	–	–	CC(=O)N[C@@H](CCC(N)=O)C(=O)N[C@@H](CC1CCCCC1)C(=O)N[C@@H](CC(=O)O)C(=O)N[C@@H](CC(C)C)C(=O)N[C@@H](Cc1ccccc1)C(=O)O (Ac-Q[Cha]DLF-OH)	8.01	222	–	–
256000	–	–	–	H-RQLVFL-OH	–	–	–	–
260	2000	–	–	CC(=O)N[C@@H](CCC(N)=O)C(=O)N[C@@H](CC1CCCCC1)C(=O)N[C@@H](CC(=O)O)C(=O)N[C@@H](CC(C)C)C(=O)N[C@@H](Cc1ccc(C)cc1)C(=O)O (Ac-Q[Cha]DL[Phe(4-Me)]-OH)	8.43	362	–	–
8850	–	–	–	H-RQLVLGL-OH	0.15	1580	285	–
12400	–	–	–	CC(C)C[C@H](NC(=O)[C@H](CC(=O)O)NC(=O)[C@H](CC(C)C)NC(=O)[C@@H](N)CCC(N)=O)C(=O)N[C@@H](Cc1ccccc1)C(=O)O	0.11	–	–	–
–	–	–	–	CCOc1cc(/C=C2\SC(=S)N(CC(=O)O)C2=O)c(Br)c(Br)c1O	–	–	–	10000
160	300	–	–	CC(=O)N[C@@H](CCC(N)=O)C(=O)N[C@@H](CC1CCCCC1)C(=O)N[C@@H](CC(=O)O)C(=O)N[C@@H](CC(C)C)C(=O)N[C@@H](Cc1ccc(Cl)cc1)C(=O)O (Ac-Q[Cha]DL[Phe(4-Cl)]-OH)	13.7	89	–	–
